Measured values: ChEMBL document CHEMBL4017509, “A Dual Modulator of Farnesoid X Receptor and Soluble Epoxide Hydrolase To Counter Nonalcoholic Steatohepatitis” (J Med Chem, 2017)
The source made the active and inactive calls. The calls are words filed in the database; no cut-off is given here.

How the values were obtained:
[1] = target: T1, Bile acid receptor (Homo sapiens) (UniProt Q96RI1); test: Transactivation of human FXR expressed in human HeLa cells co-expressing BSEP at 50 uM after 24 hrs by dual-glo luciferase reporter gene assay relative to GW4064; format: cell-based
T1 sequence (whole entry): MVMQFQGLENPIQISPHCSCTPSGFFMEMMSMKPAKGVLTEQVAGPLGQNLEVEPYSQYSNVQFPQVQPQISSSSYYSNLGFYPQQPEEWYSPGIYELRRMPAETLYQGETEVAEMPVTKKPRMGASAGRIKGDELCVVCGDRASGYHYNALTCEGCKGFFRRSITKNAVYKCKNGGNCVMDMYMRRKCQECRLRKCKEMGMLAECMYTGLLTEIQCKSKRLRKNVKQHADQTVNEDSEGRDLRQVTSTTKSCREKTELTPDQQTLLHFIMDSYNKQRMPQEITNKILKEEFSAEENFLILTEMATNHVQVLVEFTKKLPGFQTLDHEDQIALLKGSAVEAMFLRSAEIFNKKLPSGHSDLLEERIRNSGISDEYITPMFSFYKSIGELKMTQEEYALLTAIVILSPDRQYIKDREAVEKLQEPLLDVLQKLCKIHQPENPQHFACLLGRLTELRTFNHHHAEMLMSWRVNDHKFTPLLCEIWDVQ
How it was run: (§1)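 HeLa cells in DMEM/10% FCS at 37 °C, 5% CO2; switched to 0.5% charcoal-stripped FCS before calcium phosphate co-transfection with pcDNA3-hFXR, pSG5-hRXR, BSEP promoter–firefly luciferase reporter and pRL-SV40 renilla. Compound in 0.1% DMSO, phenol red-free medium, 24 h.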

[2] = target: T2, Bifunctional epoxide hydrolase 2 (Homo sapiens) (UniProt P34913); test: Inhibition of recombinant human sEH at 50 uM using PHOME as substrate preincubated for 30 mins followed by substrate addition measured for 30 mins by fluorescence photometric method
T2 sequence (whole entry): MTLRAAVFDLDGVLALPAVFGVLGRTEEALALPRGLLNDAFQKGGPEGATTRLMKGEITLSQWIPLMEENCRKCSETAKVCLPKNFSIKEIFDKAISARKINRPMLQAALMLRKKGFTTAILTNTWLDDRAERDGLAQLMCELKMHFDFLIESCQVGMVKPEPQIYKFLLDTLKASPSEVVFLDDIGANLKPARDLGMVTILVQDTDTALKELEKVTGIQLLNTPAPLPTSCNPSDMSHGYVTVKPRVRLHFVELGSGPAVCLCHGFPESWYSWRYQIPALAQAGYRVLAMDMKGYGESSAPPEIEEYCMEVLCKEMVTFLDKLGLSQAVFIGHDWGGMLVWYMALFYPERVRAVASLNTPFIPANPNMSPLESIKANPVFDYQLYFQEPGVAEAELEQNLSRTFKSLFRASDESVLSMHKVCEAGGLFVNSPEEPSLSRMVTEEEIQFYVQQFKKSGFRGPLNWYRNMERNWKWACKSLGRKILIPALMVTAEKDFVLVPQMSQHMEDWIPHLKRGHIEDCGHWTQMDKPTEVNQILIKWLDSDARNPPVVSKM
How it was run: (§2)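 Recombinant human sEH in Bis-Tris buffer pH 7, 0.1 mg/mL BSA, 0.01% Triton X-100 (final), preincubated 30 min at room temperature with compound (1% DMSO final). PHOME added at 50 μM final; 6-methoxynaphthaldehyde fluorescence read each minute for 30 min.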

[3] = target: T3, Bifunctional epoxide hydrolase 2 (Homo sapiens, UniProt P34913); test: Inhibition of recombinant human sEH using PHOME as substrate preincubated for 30 mins followed by substrate addition measured for 30 mins by fluorescence photometric method; how it was run: as §2
T3 sequence (P34913 whole entry): T2 sequence (whole entry)

Bile acid receptor = target: T4, Bile acid receptor (Homo sapiens, UniProt Q96RI1); test: Transactivation of human FXR expressed in human HeLa cells co-expressing BSEP after 24 hrs by dual-glo luciferase reporter gene assay; format: cell-based; how it was run: as §1
T4 sequence (Q96RI1 whole entry): T1 sequence (whole entry)

Liver = test: Drug level in Sprague-Dawley rat liver microsomes treated with 4-(tert-Butyl)-N-(2-chloro-4-(methylsulfonamido)benzyl)-benzamide at 10 uM preincubated with NADPH regenerating system for 5 mins followed by addition of liver microsomes by LC-MS/MS method; format: ADME, microsome
[4] = target: T2, Bifunctional epoxide hydrolase 2 (Homo sapiens); test: Inhibition of sEH in human HepG2 cells assessed as NF-kappaB mRNA expression at 1 uM after 8 to 16 hrs by SYBR green based qRT-PCR analysis relative to DMSO control; format: cell-based
How it was run: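 HepG2 cells treated with compound or 0.1% DMSO vehicle; NF-κB mRNA quantified by SYBR Green qRT-PCR, comparative ΔΔCt with GAPDH reference; expressed as % of vehicle (100%).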

Compound	inhibition [2]	IC50 ([3]; read-out: IC50)	Drug metabolism (Liver)	inhibition [4]	IC50 [3]	Emax [1]	EC50 (Bile acid receptor)
O=C(O)c1ccc(CNC(=O)c2ccc(C(F)(F)F)c(C(F)(F)F)c2)cc1	55%					inactive	
Cc1cccc(C(=O)NCc2ccc(C(=O)O)cc2)c1	37%					inactive	
CC(C)(C)c1ccc(C(=O)NCc2ccc(N)cc2Cl)cc1			Metabolite_Detected				
C[C@@H]1C[C@H]2[C@@H]3CCC4=CC(=O)C=C[C@]4(C)[C@@]3(F)[C@@H](O)C[C@]2(C)[C@@]1(O)C(=O)CO				59.4%			
Cc1ccc(C(=O)NCc2ccc(C(=O)O)cc2)cc1	24%					15%	
O=C(O)c1ccc(CNC(=O)c2cccc(-c3ccccc3)c2)cc1		10000 nM				14%	670 nM
CC(C)(C)c1ccc(C(=O)NCc2ccc(C(=O)O)cc2Cl)cc1		170 nM				25%	7500 nM
COc1ccc(C(=O)NCc2ccc(C(=O)O)cc2)cc1OC	26%					18%	370 nM
O=C(O)c1ccc(CNC(=O)c2ccc(Cl)c(Cl)c2)cc1		10500 nM				inactive	
Cc1ccc(C(=O)NCc2ccc(C(=O)O)cc2)cc1C	52%					12%	320 nM
O=C(O)c1ccc(CNC(=O)C2CCCCC2)cc1	37%					inactive	
O=C(O)c1ccc(CNC(=O)c2ccccc2)cc1	16%					12%	
Cc1ccc(C(=O)NCc2ccc(C(=O)O)cc2)c(C)c1	7%					inactive	
CC(C)(C)c1ccc(NC(=O)Nc2ccc(C(=O)O)cc2)cc1		18500 nM				14%	3800 nM
COc1cc(C(=O)NCc2ccc(C(=O)O)cc2)ccc1C(C)(C)C		5040 nM				23%	1200 nM
Cc1cc(C(=O)O)ccc1CNC(=O)c1ccc(C(C)(C)C)cc1		680 nM				inactive	
O=C(O)c1ccc(CNC(=O)c2ccccc2-c2ccccc2)cc1	19%					22%	
CN(C)c1ccc(C(=O)NCc2ccc(C(=O)O)cc2)cc1	19%					inactive	
O=C(O)c1ccc(CNC(=O)c2ccc(-c3ccccc3)cc2)cc1						24%	
CC(C)(C)c1ccc(C(=O)NCc2ccc(C(=O)O)cc2F)cc1		1430 nM				26%	7.8 nM
O=C(O)c1ccc(CNC(=O)c2ccc3ccccc3c2)cc1	45%					18%	1360 nM
CC(NC(=O)c1ccc(C(C)(C)C)cc1)c1ccc(C(=O)O)cc1 (centres undefined)	37%					24%	76 nM
CC(C)(C)c1ccc(C(=O)NCc2ccc(S(N)(=O)=O)cc2F)cc1		137 nM				34%	970 nM
Cc1ccccc1C(=O)NCc1ccc(C(=O)O)cc1	14%					inactive	
O=C(O)c1ccc(CNC(=O)C2CCNCC2)cc1	< 3%					inactive	
CC(C)(CO)c1ccc(C(=O)NCc2ccc(NS(C)(=O)=O)cc2Cl)cc1			Metabolite_Detected				

Now from value to compound, other results behind:

inhibition [2]	IC50 ([3]; read-out: IC50)	Drug metabolism (Liver)	inhibition [4]	IC50 [3]	Compound	Emax [1]	EC50 (Bile acid receptor)
	120 nM				CSc1ccc(CNC(=O)c2ccc(C(C)(C)C)cc2)cc1	33%	100 nM
	1200 nM				CC(C)(C)c1ccc(C(=O)NCc2ccc(C(N)=O)cc2)cc1	27%	3800 nM
	220 nM				C[S+]([O-])c1ccc(CNC(=O)c2ccc(C(C)(C)C)cc2)cc1 (centres undefined)	24%	1300 nM
	12700 nM				CC(=O)NS(=O)(=O)c1ccc(CNC(=O)c2ccc(C(C)(C)C)cc2)cc1	inactive	
50%					CC(C)(C)c1ccc(C(=O)NCc2ccc(C(=O)O)c(Cl)c2)cc1	21%	8.8 nM
	910 nM				CC(C)(C)c1ccc(C(=O)NCc2ccc(C#N)cc2)cc1	inactive	
	4200 nM				CC(C)(C)c1ccc(C(=O)NCc2ccc(C(=O)O)cc2)cc1	13%	370 nM
	430 nM				COc1ccc(CNC(=O)c2ccc(C(C)(C)C)cc2)cc1	19%	150 nM
	660 nM				CC(C)(C)c1ccc(C(=O)NCc2ccc(NC(=O)C(F)(F)F)cc2)cc1	20%	260 nM
	510 nM				CC(C)(C)c1ccc(C(=O)NCc2ccc(C=O)cc2)cc1	22%	5300 nM
	390 nM				CC(C)(C)c1ccc(C(=O)NCc2ccc(SC(F)(F)F)cc2)cc1	19%	0.4 nM
	1900 nM				CNC(=O)c1ccc(CNC(=O)c2ccc(C(C)(C)C)cc2)cc1	29%	340 nM
	157 nM				CC(=O)c1ccc(CNC(=O)c2ccc(C(C)(C)C)cc2)cc1	29%	100 nM
	1200 nM				CC(C)(C)c1ccc(C(=O)NCc2ccc(S(C)(=O)=O)cc2)cc1	34%	3800 nM
	650 nM				CC(C)(C)c1ccc(C(=O)NCc2ccc(NS(C)(=O)=O)cc2)cc1	22%	44 nM
	19000 nM				CC(C)(C)c1ccc(C(=O)NCc2ccc(OCC(=O)O)cc2)cc1	21%	730 nM
53%					Cc1cc(CNC(=O)c2ccc(C(C)(C)C)cc2)ccc1C(=O)O	14%	160 nM
	4600 nM				CN(C)C(=O)c1ccc(CNC(=O)c2ccc(C(C)(C)C)cc2)cc1	17%	170 nM
	3500 nM				CC(C)(C)c1ccc(C(=O)NCc2ccc(N)cc2)cc1	inactive	
	20300 nM				CC(C)(C)c1ccc(C(=O)NCc2ccc(C(=O)O)c(F)c2)cc1	28%	140 nM
				Nd(Insoluble)	CC(C)Oc1ccc(CNC(=O)c2ccc(C(C)(C)C)cc2)cc1	26%	170 nM
	1630 nM				CC(C)(C)c1ccc(C(=O)NCc2ccc(CCC(=O)O)cc2)cc1	16%	350 nM
	1120 nM				CC(=O)Nc1ccc(CNC(=O)c2ccc(C(C)(C)C)cc2)cc1	31%	2900 nM
	2050 nM				CC(C)(C)c1ccc(C(=O)NCc2ccc(CO)cc2)cc1	inactive	
	570 nM				CCOc1ccc(CNC(=O)c2ccc(C(C)(C)C)cc2)cc1	31%	160 nM
	220 nM				CC(C)(C)c1ccc(C(=O)NCc2ccc(OC(F)(F)F)cc2)cc1	26%	160 nM
	18200 nM				CC(C)(C)c1ccc(C(=O)NCc2ccc(-c3nnn[nH]3)cc2)cc1	23%	120 nM
	280 nM				CC(C)(C)c1ccc(C(=O)NCc2ccc(S(N)(=O)=O)cc2)cc1	16%	1400 nM
	20000 nM				CC(C)(C)c1ccc(C(=O)NCc2ccc(CC(=O)O)cc2)cc1	19%	6400 nM
26%					CC(C)(C)c1ccc(C(=O)NCc2cccc(C(=O)O)c2)cc1	14%	1700 nM
